ChEMBL document CHEMBL1649475, “In vivo pharmacodynamic profile of tigecycline against phenotypically diverse Escherichia coli and Klebsiella pneumoniae isolates” (Antimicrob Agents Chemother, 2009)
Converted amounts (≈) assume the structure as drawn.

Legend:
[1] = Ratio of fAUC to MIC in Escherichia coli isolate 120-infected ICR mouse at 80% maximal effective concentration; assay type: functional
Procedure, shortened: (§1)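 EI50, EI80 and the static exposure were read from fitted curves. Free AUC came from earlier mouse PK using concentration-dependent protein binding set at Cmax. MICs were run in triplicate by CLSI broth microdilution in Mueller-Hinton broth prepared <12 h before testing, or by Etest.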

[2] = tested on: Escherichia coli; experiment: Antibacterial activity against Escherichia coli isolate 120 infected in ICR mouse assessed as change in bacterial load at 6.25 to 50 mg/kg, sc; assay type: functional; conditions: dose mg/kg 6.25-50; route subcutaneous
Procedure, shortened: (§2)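 Female CD-1/ICR mice (~25 g) were made neutropenic with intraperitoneal cyclophosphamide, 150 mg/kg 4 days and 100 mg/kg 1 day before inoculation. Isolates were grown on blood agar at 35°C for 18–24 h, and 0.1 ml of 10^7 CFU/ml was injected intramuscularly per thigh. At 2 h, tigecycline in saline was given sc as single or multiple doses of 3.125–50 mg/kg. Thighs were homogenized at 24 h and plated. Read-out was mean change in log10 CFU/ml versus 0-h controls, three mice per group.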

[3] = Ratio of fAUC to MIC in extended-spectrum beta-lactamase producing Escherichia coli isolate 315-infected ICR mouse at bacteriostatic concentration; assay type: functional; procedure, shortened: as §1
[4] = tested on: Klebsiella pneumoniae; experiment: Antibacterial activity against extended-spectrum beta-lactamase producing Klebsiella pneumoniae isolate 255 infected in ICR mouse assessed as change in bacterial load at 6.25 to 50 mg/kg, sc; assay type: functional; conditions: dose mg/kg 6.25-50; route subcutaneous; procedure, shortened: as §2
[5] = tested on: Klebsiella pneumoniae; experiment: Antibacterial activity against extended-spectrum beta-lactamase producing Klebsiella pneumoniae isolate 266 infected in ICR mouse assessed as change in bacterial load at 6.25 to 50 mg/kg, sc; assay type: functional; conditions: dose mg/kg 6.25-50; route subcutaneous; procedure, shortened: as §2
[6] = Ratio of fAUC to MIC in Klebsiella pneumoniae isolate 135-infected ICR mouse at 80% maximal effective concentration; assay type: functional; procedure, shortened: as §1
[7] = Ratio of fAUC to MIC in extended-spectrum beta-lactamase producing Escherichia coli isolate 321-infected ICR mouse at 50% maximal effective concentration; assay type: functional; procedure, shortened: as §1
[8] = tested on: Klebsiella pneumoniae; experiment: Antibacterial activity against Klebsiella pneumoniae isolate 134 by broth microdilution method; assay type: functional
Procedure, shortened: (§3)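 Tigecycline MICs by broth microdilution per CLSI guidelines, run in triplicate. Mueller-Hinton broth was prepared fresh less than 12 h before testing.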

[9] = tested on: Klebsiella pneumoniae; experiment: Antibacterial activity against carbapenemase producing Klebsiella pneumoniae isolate 321 by broth microdilution method; assay type: functional; procedure, shortened: as §3
[10] = Ratio of fAUC to MIC in extended-spectrum beta-lactamase producing Klebsiella pneumoniae isolate 266-infected ICR mouse at 80% maximal effective concentration; assay type: functional; procedure, shortened: as §1
[11] = Ratio of fAUC to MIC in carbapenemase producing Klebsiella pneumoniae isolate 321-infected ICR mouse at bacteriostatic concentration; assay type: functional; procedure, shortened: as §1
[12] = tested on: Klebsiella pneumoniae; experiment: Antibacterial activity against extended-spectrum beta-lactamase producing Klebsiella pneumoniae isolate 320 infected in ICR mouse assessed as change in bacterial load at 6.25 to 50 mg/kg, sc; assay type: functional; conditions: dose mg/kg 6.25-50; route subcutaneous; procedure, shortened: as §2
[13] = Ratio of fAUC to MIC in Klebsiella pneumoniae isolate 135-infected ICR mouse at 50% maximal effective concentration; assay type: functional; procedure, shortened: as §1
[14] = tested on: Escherichia coli; experiment: Antibacterial activity against Escherichia coli isolate 120 by broth microdilution method; assay type: functional; procedure, shortened: as §3
[15] = Ratio of fAUC to MIC in extended-spectrum beta-lactamase producing Klebsiella pneumoniae isolate 266 at bacteriostatic concentration; assay type: functional; procedure, shortened: as §1
[16] = Cmax in ICR mouse at 6.25 mg/kg, sc; conditions: in vivo
[17] = tested on: Klebsiella pneumoniae; experiment: Antibacterial activity against extended-spectrum beta-lactamase producing Klebsiella pneumoniae isolate 320 by broth microdilution method; assay type: functional; procedure, shortened: as §3
[18] = tested on: Escherichia coli; experiment: Antibacterial activity against extended-spectrum beta-lactamase producing Escherichia coli isolate 321 infected in ICR mouse assessed as change in bacterial load at 6.25 to 50 mg/kg, sc; assay type: functional; conditions: dose mg/kg 6.25-50; route subcutaneous; procedure, shortened: as §2
[19] = tested on: Escherichia coli; experiment: Antibacterial activity against extended-spectrum beta-lactamase producing Escherichia coli isolate 315 by broth microdilution method; assay type: functional; procedure, shortened: as §3
[20] = tested on: Klebsiella pneumoniae; experiment: Antibacterial activity against extended-spectrum beta-lactamase producing Klebsiella pneumoniae isolate 266 by broth microdilution method; assay type: functional; procedure, shortened: as §3
[21] = tested on: Klebsiella pneumoniae; experiment: Antibacterial activity against Klebsiella pneumoniae isolate 135 infected in ICR mouse assessed as change in bacterial load at 6.25 to 50 mg/kg, sc; assay type: functional; conditions: dose mg/kg 6.25-50; route subcutaneous; procedure, shortened: as §2
[22] = Ratio of fAUC to MIC in Escherichia coli isolate 120-infected ICR mouse at 50% maximal effective concentration; assay type: functional; procedure, shortened: as §1
[23] = Ratio of fAUC to MIC in extended-spectrum beta-lactamase producing Klebsiella pneumoniae isolate 266-infected ICR mouse at 50% maximal effective concentration; assay type: functional; procedure, shortened: as §1
[24] = Ratio of fAUC to MIC in carbapenemase producing Klebsiella pneumoniae isolate 321-infected ICR mouse at 50% maximal effective concentration; assay type: functional; procedure, shortened: as §1
[25] = Ratio of fAUC to MIC in extended-spectrum beta-lactamase producing Escherichia coli isolate 322-infected ICR mouse at bacteriostatic concentration; assay type: functional; procedure, shortened: as §1
[26] = Ratio of fAUC to MIC in Escherichia coli isolate 54-infected ICR mouse at 80% maximal effective concentration; assay type: functional; procedure, shortened: as §1
[27] = Ratio of fAUC to MIC in extended-spectrum beta-lactamase producing Escherichia coli isolate 321-infected ICR mouse at bacteriostatic concentration; assay type: functional; procedure, shortened: as §1
[28] = tested on: Escherichia coli; experiment: Antibacterial activity against extended-spectrum beta-lactamase producing Escherichia coli isolate 321 by broth microdilution method; assay type: functional; procedure, shortened: as §3
[29] = Ratio of fAUC to MIC in extended-spectrum beta-lactamase producing Escherichia coli isolate 321-infected ICR mouse at 80% maximal effective concentration; assay type: functional; procedure, shortened: as §1

With `CN(C)c1cc(NC(=O)CNC(C)(C)C)c(O)c2c1C[C@H]1C[C@H]3[C@H](N(C)C)C(O)=C(C(N)=O)C(=O)[C@@]3(O)C(O)=C1C2=O` [TIGECYCLINE] the fAUC/MIC [1] was 7.3, the log10CFU/ml [2] was -2.3 and the fAUC/MIC [3] was 3.88. For the same compound, the log10CFU/ml [4] was -3.15, the log10CFU/ml [5] was -1.34 and the fAUC/MIC [6] was 7.78. The fAUC/MIC [7] was 6.4, the MIC [8] was 0.5 µg/mL (≈ 0.854 µM) and the MIC [9] was 0.5 µg/mL (≈ 0.854 µM). The fAUC/MIC [10] was 7.15, the fAUC/MIC [11] was 5.47 and the log10CFU/ml [12] was -1.12. The fAUC/MIC [13] was 3.62, the MIC [14] was 0.125 µg/mL (≈ 0.213 µM) and the fAUC/MIC [15] was 5.13. The Cmax [16] was 1700 ng/mL, the MIC [17] was 2 µg/mL (≈ 3.41 µM) and the log10CFU/ml [18] was -2.54. It also gave an MIC [19] of 0.5 µg/mL (≈ 0.854 µM), an MIC [20] of 0.5 µg/mL (≈ 0.854 µM) and a log10CFU/ml [21] of -1.51. For the same compound, the fAUC/MIC [22] was 3.7, the fAUC/MIC [23] was 5.37 and the fAUC/MIC [24] was 4.53. For the same compound, the fAUC/MIC [25] was 7.5, the fAUC/MIC [26] was 7.7 and the fAUC/MIC [27] was 6.83. It also gave an MIC [28] of 0.25 µg/mL (≈ 0.427 µM) and a fAUC/MIC [29] of 9.07.
